Source: PubChem BioAssay
Fh CTSL1 inh: cathepsin L1 inhibition, PFM18AAP counter-screen. recombinant F. hepatica cathepsin L1, Z-Leu-Arg-MCA fluorescence. 0.49% of 300,000 active. AID 1906. inhibition, % at 5.96 µM;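 active means inhibition above the mean of all tested compounds plus 3 SD, set per screening campaign, cut at about 17% in these data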
TDP2 inh: blocks human TDP2 phosphodiesterase activity; AID 720702; recombinant TDP2, T5PNP hydrolysis, p-nitrophenol absorbance 415 nm; 0.34% of 370,000 active; inhibition, % at 12.8 µM; O95551;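 active means inhibition above the mean of all tested compounds plus 3 SD, set per campaign, cut at about 25% in these data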
Target sequence (O95551 whole entry, looked up): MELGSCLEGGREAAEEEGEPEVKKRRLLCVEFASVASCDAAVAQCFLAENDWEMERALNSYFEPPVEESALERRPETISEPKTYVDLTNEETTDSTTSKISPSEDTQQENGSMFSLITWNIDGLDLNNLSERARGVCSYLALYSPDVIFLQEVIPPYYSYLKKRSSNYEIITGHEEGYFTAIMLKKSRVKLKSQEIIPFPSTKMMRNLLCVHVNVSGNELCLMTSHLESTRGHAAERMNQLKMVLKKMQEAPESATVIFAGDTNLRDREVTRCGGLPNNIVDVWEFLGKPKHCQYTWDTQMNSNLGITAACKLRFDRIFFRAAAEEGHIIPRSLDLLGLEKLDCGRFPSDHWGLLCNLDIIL
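System – recombinant human TDP2 · Quantity – TDP2 enzyme at 120 nM final · Doses – single concentration, 12.8 µM nominal, with 1% DMSO · Incubation – 2 h at 37 °C · Measured by – epi absorbance of p-nitrophenol freed from T5PNP by hydrolysis · Read-out – % inhibition relative to enzyme-containing and enzyme-free wells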
NSD2 HMT inh: inhibitors of human histone methyltransferase NSD2; inhibition, % at 12.5 µM; 0.54% of 310,000 active; NSD2 peptide methylation, AlphaScreen, 120 min; in the data active means inhibition above about 50%
UBC9 SUMO inh: blocks human SUMOylation mediated by UBC9; P63279; HTRF SUMOylation assay, SAE1/SAE2 + UBC9, in vitro; inhibition, % at 35 µM; 0.36% of 290,000 active; in the data active means inhibition above about 50%, passing the limit was not always enough
Target sequence (P63279 whole entry, looked up): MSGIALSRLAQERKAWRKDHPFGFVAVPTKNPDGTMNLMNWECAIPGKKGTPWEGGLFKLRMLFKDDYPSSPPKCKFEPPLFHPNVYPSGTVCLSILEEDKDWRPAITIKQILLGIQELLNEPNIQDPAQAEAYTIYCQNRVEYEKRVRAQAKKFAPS
AlphaScreen art: counter-screen for NSD2 inhibitors: AlphaScreen artifacts. shares compounds with NSD2 HMT inh. AlphaScreen artifact counterscreen, preloaded methylated H4 peptide. AC35, µM (highest dose often 10 µM). 9.4% of 1,500 active; call rule not given here
Each line names hits and unclear results; the compound was inactive in the other large screens (follow-up assays come after a bar, where shown). Most compounds without a hit are left out; they make up all but 1.2% or so of the library.

NC(=O)COC(=O)c1ccc(Cl)c(S(=O)(=O)N2CCN(c3ccc(F)cc3)CC2)c1	NSD2 HMT inh 52 | AlphaScreen art inactive
COC(=O)[C@]12C[C@H](CC(=O)NCc3cccc(C(F)(F)F)c3)C(=O)N(Cc3cccc4ccccc34)C1=C[C@H](C(C)(C)C)O[C@@H]2C	none (no result: Fh CTSL1 inh, NSD2 HMT inh, UBC9 SUMO inh)
Nc1nc(-c2ccco2)c(-c2ccco2)s1	none
COc1ccccc1/C=N/Nc1cc(C)nc(N2CCOCC2)n1	NSD2 HMT inh 57 | AlphaScreen art inactive
Cn1c(N)c(C#N)c2c(c1=S)COC(C)(C)C2	none
COc1cc(OC)c(-c2c3cc(O)c(=O)cc-3oc3cc(O)c(O)cc23)cc1OC	NSD2 HMT inh 143, UBC9 SUMO inh 80 | AlphaScreen art 0.85µM
Cc1ccc(CSc2nnc(Nc3ccc(C)cc3)s2)cc1	NSD2 HMT inh 127 | AlphaScreen art inactive
CCOC(=O)NCCc1c(C)nc2c(c(C)nn2C(C)(C)C)c1C	NSD2 HMT inh 68 | AlphaScreen art inactive
Cc1ccc(NC(=O)CCN2CCN(C/C=C/c3ccccc3)CC2)cc1C	NSD2 HMT inh 64 | AlphaScreen art inactive
COc1cc(/C=N/NC(=O)c2ccncc2)c([N+](=O)[O-])cc1OC	none
COc1ccc([C@H]2C[C@@H](O)C[C@@H](CCn3cc(-c4ccccc4)nn3)O2)cc1	none (no result: Fh CTSL1 inh, NSD2 HMT inh, UBC9 SUMO inh)
O=C(O)c1cccc(-n2cccc2/C=C2/SC(=O)N(CC(=O)N3CCCC3)C2=O)c1	NSD2 HMT inh 61 | AlphaScreen art inactive
Cc1ccc2[nH]c3c(c2c1)CN(C(=O)CN(C)CC1OCCO1)CC3	Fh CTSL1 inh 17, NSD2 HMT inh 64 | AlphaScreen art inactive
COc1ccccc1CN(Cc1cc2cc3c(cc2[nH]c1=O)OCCO3)Cc1nnnn1Cc1ccco1	NSD2 HMT inh 60 | AlphaScreen art inactive
COc1ccc(/C=N/Nc2ncnc(Cl)c2N)cc1OC	none
CC1NC(=O)NC1CCCCCC(=O)Nc1ccc(F)c(Cl)c1 (configuration not stated)	NSD2 HMT inh 103 | AlphaScreen art 3.8µM
CCOC(=O)C1(C(=O)OCC)N=C(c2ccccc2)C=C1c1ccccc1	none (no result: Fh CTSL1 inh, UBC9 SUMO inh)
COc1cc(C(=O)O/N=C2\C=CC(=O)C=C2C)cc(OC)c1OC	none
CNS(=O)(=O)c1cc(NC(=O)CCCNC(=O)c2ccc(Cl)cc2)ccc1C	NSD2 HMT inh 67 | AlphaScreen art inactive
C[C@@H]1CN(C(=O)OC(C)(C)C)CCN1c1ccc(N2CCN(Cc3ccccc3)[C@@H](C)C2)c(C#N)c1	none (no result: Fh CTSL1 inh, NSD2 HMT inh, UBC9 SUMO inh)
COc1cc(CN2CCCCCC2)cc(OC)c1	none
COc1ccc(CN2C[C@@H](CO)O[C@@H](n3cnc4c(NC5CCC5)ncnc43)C2)cc1	none (no result: Fh CTSL1 inh, UBC9 SUMO inh)
COc1ccc(C(F)(F)F)cc1NC(=O)C(OC(=O)CNC(=O)c1ccccc1)c1ccccc1 (configuration not stated)	none (no result: Fh CTSL1 inh, NSD2 HMT inh, UBC9 SUMO inh)
COc1ccccc1C1CC(=O)NC(C)=C1C(=O)OCC(C)C (configuration not stated)	none (no result: NSD2 HMT inh)
CCN(CC)CCCn1c(=S)[nH]c2ncccc2c1=O	NSD2 HMT inh 55 | AlphaScreen art inactive
CCCCN1C(=O)C(=Nc2cccc3cnccc23)c2ccccc21	NSD2 HMT inh 74, UBC9 SUMO inh 99 | AlphaScreen art inactive
Cn1c(N)c(C#N)c2c(c1=S)CSC(C)(C)C2	NSD2 HMT inh 51 | AlphaScreen art inactive
O=C(CC(=O)NCCc1ccccc1)NCCc1ccccc1	NSD2 HMT inh 124 | AlphaScreen art inactive
COc1ccccc1/C=N/Nc1nc(C)cc(=O)[nH]1	none (no result: Fh CTSL1 inh, UBC9 SUMO inh)
COc1cc(C2NC(=O)NC(C)=C2C(=O)OCC2CCCCC2)ccc1O (configuration not stated)	none
CN(C(=O)c1cccc(NC(=O)Cc2ccc(NC(=O)C3CCCN(S(=O)(=O)c4cccc([N+](=O)[O-])c4)C3)cc2)c1)C1CCCCC1 (configuration not stated)	none (no result: Fh CTSL1 inh, NSD2 HMT inh, UBC9 SUMO inh)
Cc1cccc(OCCn2c(=S)[nH]c3ccccc32)c1	NSD2 HMT inh 113 | AlphaScreen art inactive
COc1cc2ccc(C(=O)O)cc2cc1OC	none (no result: Fh CTSL1 inh, UBC9 SUMO inh)
Cc1cc(OCC(=O)Nc2ccccc2N2CCCCC2)ccc1C(C)C	NSD2 HMT inh 77 (no result: UBC9 SUMO inh) | AlphaScreen art inactive
Cc1cc(S(=O)(=O)NCc2cccnc2)ccc1F	NSD2 HMT inh 59 | AlphaScreen art inactive
Cc1ccc(NC(=S)N2CCC(NC(=O)c3ccc(F)cc3)CC2)cc1	NSD2 HMT inh 61 | AlphaScreen art inactive
Cc1cccc(NS(=O)(=O)c2ccc(C(=O)N3CC(C)OC(C)C3)cc2)c1C (configuration not stated)	none (no result: UBC9 SUMO inh)
NC1=CC(=O)C(=O)c2ccccc21	NSD2 HMT inh 100 (no result: Fh CTSL1 inh, UBC9 SUMO inh) | AlphaScreen art inactive
CC1CC(C)CN(C(=O)C2CCN(S(=O)(=O)c3cccs3)CC2)C1 (configuration not stated)	NSD2 HMT inh 50 | AlphaScreen art inactive
COC(=O)CC1=NN(c2ccc(OC)cc2)C(=O)C1	none
CN(C)c1ccc(N/C=C/C(=O)c2ccccc2)cc1	none
Cc1ccc(C(=O)OCCc2c(C)[nH]n(-c3ccccc3)c2=O)cc1	none
Cc1cc(C)c2cc(C#N)c(NCCNC(=O)c3cccnc3)nc2c1	none (no result: Fh CTSL1 inh, UBC9 SUMO inh)
COc1cc(/C=N/N2CCN(C3c4ccccc4-c4ccccc43)CC2)cc(OC)c1OC	NSD2 HMT inh 144 | AlphaScreen art inactive
COc1cc(OC)c([N+](=O)[O-])cc1/C=N/NC(=O)c1ccncc1	NSD2 HMT inh 81 | AlphaScreen art inactive
CCc1cccc(CC)c1NC(=O)CN1CCc2cc(OC)c(OC)cc2C1	none (no result: TDP2 inh, NSD2 HMT inh)
COc1ccc(S(=O)(=O)N2CCCCC2)cc1NC(=O)Cc1ccsc1	NSD2 HMT inh 51 (no result: Fh CTSL1 inh, UBC9 SUMO inh) | AlphaScreen art inactive
Cc1cccc(NC(=O)CCN2CCCCC2)c1	NSD2 HMT inh 66 | AlphaScreen art inactive
CC(=O)C1=C(O)C(=O)N(CCc2c[nH]c3ccccc23)C1c1ccco1 (configuration not stated)	NSD2 HMT inh 61 | AlphaScreen art inactive
Cc1cccc(C)c1OCC(=O)Nn1c(COc2ccccc2)nc2ccccc2c1=O	none (no result: NSD2 HMT inh)
COC(=O)COc1ccc(S(=O)(=O)NCC2CCCO2)cc1Cl (configuration not stated)	NSD2 HMT inh 51 | AlphaScreen art inactive
CCc1ccc(C(=O)Nc2cc(S(=O)(=O)N3CCOCC3)ccc2N2CCOCC2)cc1	none (no result: Fh CTSL1 inh, UBC9 SUMO inh)
CCN(C(=O)c1cccc2c1-c1ccccc1C2=O)c1ccccc1	none (no result: Fh CTSL1 inh, UBC9 SUMO inh)
CC1=NOC(=O)/C1=C\c1ccc(-c2ccccc2Br)o1	NSD2 HMT inh 69 (no result: Fh CTSL1 inh) | AlphaScreen art inactive
O=C(O)c1cc(-c2ccco2)nn1-c1ccc(Cl)cc1	NSD2 HMT inh 60 (no result: Fh CTSL1 inh) | AlphaScreen art inactive
O=c1cc(-c2ccc(C3CCCCC3)cc2)[nH][nH]1	none
CCCCCCn1cc(CN2CC(N(C)C)CS2(=O)=O)nn1 (configuration not stated)	none (no result: Fh CTSL1 inh, NSD2 HMT inh, UBC9 SUMO inh)
Cc1cc(C)cc(NC(=O)C2C3C=CC4(O3)C2C(=O)N(CCCN2CCCC2)C4C(=O)NC2CCCC(C)C2C)c1 (configuration not stated)	NSD2 HMT inh 50 | AlphaScreen art inactive
Cc1cccc([C@H]2[C@@H]3C=CCC[C@@H]3C(=O)N2Cc2ccccc2)c1	none (no result: Fh CTSL1 inh, NSD2 HMT inh, UBC9 SUMO inh)
